The RNAGym collection of RNA variant scans (doi:10.1126/science.aae0568)
Fewer inactive variants are shown than the library holds.

B1: tRNA (parent)
chain: GUUCCGUUGGCGUAAUGGUAACGCGUCUCCCUCCUAAGGAGAAGACUGCGGGUUCGAGUCCCGUACGGAACG

Variants of: B1
Experiment: yeast fitness relative to wild type (ratio to wild type); higher = fitter; tRNA-Arg(CCU), competitive growth, 37 C, YPD
Summary of the method: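 A pool of Saccharomyces cerevisiae strains, each with a tRNA-Arg(CCU) gene variant at the native genomic locus, was competed in YPD at 37°C for 24 hours across six parallel replicates. The variants had been chemically synthesised at a 3% per-site mutation rate over 69 sites, and gene amplicons before and after competition were read by 100-nucleotide paired-end sequencing. Darwinian fitness relative to wild type rested on changes in genotype frequencies. Genotypes required ≥ 100 starting reads, and estimates < 0.5 were set to 0.5.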

Variant | yeast fitness
GUUCCGUUGGCGUAAUGGUAACUCGUCUCCCACCUAAGGAGAAGACUGCGGGAUGGAGUCCCGUACGGAACG [G23U U32A U53A C55G] | ≤ 0.5
GUUCCGUUGGCGUAAUGGUAACCCGUCUUCCUCCUAAGGAGAAAACUGCGGGUUCGAGUCCUGUACGGAACG [G23C C29U G44A C62U] | ≤ 0.5
GUUCCGUUGGCGUAAUGGUAACACGUCUCCCUCAUAAGGAGAUGACCGCGGGUUCGAGUCCGGUAAGGAACG [G23A C34A A43U U47C C62G C66A] | 0.689
GUUCCGUUGGCGUAAUGGUAACCCGUGUCCCUCCUAAGGAGAAGGCUGCGGAUUCGAGUCCCGUACGGAACG [G23C C27G A45G G52A] | 0.57
GUUCCGUUGGCGUAAUGGUAACCCGUCUCCCUCCUAAGGAAAAGCCUGCGGGUUCGAGUCCCGUCCGGAACG [G23C G41A A45C A65C] | 0.583
GUUCCGUUGGCGUAAUGGUAACCCGUCUCCCUCCUAAGGAGAAGACUGCGGGAUCGAGUCCCGUUCGGAACG [G23C U53A A65U] | ≤ 0.5
GUUCCGUUGGCGUAAUGGUAACCCGUCUCCCUCCUAAGGAGAAGACUGCGGGUUGGAGUCCCGUACGGAACG [G23C C55G] | ≤ 0.5
GUUCCGUUGGCGUAAUGGUAACACGUCUCCCUCCUAAGGAGAAGACUGCGGGUUUGCAUCCCGUACGGAACG [G23A C55U A57C G58A] | ≤ 0.5
GUUCCGUUGGCGUAAUGGUAACCCGUCUCCUUCCUAAGGAGAAGACUAUGGGUUCGAGUCCCGUACGGAACG [G23C C31U G48A C49U] | ≤ 0.5
GUUCCGUUGGCGUAAUGGUAACCCGUCUCCCUCCUAAAGAGAAGACUGCGGGUUCGAGUCCCGUACGGAACG [G23C G38A] | 0.696
GUUCCGUUGGCGUAAUGGUAACUGGUUUCCCUCCUAAGGAGAAGACUGCGGGUUCGAGUCCCGUACGGAACG [G23U C24G C27U] | ≤ 0.5
GUUCCGUUGGCGUAAUGGUAACACGUCUCCCUCAUAAGGAGAAGACUGCGGGUUCGAGUCCCGUACGGAACG [G23A C34A] | 0.523
GUUCCGUUGGCGUAAUGGUAACGAGUCUCCCUCCUCAGGAGAAGACUGCGGCUUCGAGUCCCGUAUGGAACG [C24A A36C G52C C66U] | 0.761
GUUCCGUUGGCGUAAUGGUAACCCGUCUCCCUUCUAAGGAGAAGACUGCGGGUUCGUGUCCCGUACAGAACG [G23C C33U A57U G67A] | 0.512
GUUCCGUUGGCGUAAUGGUAACCCGUCUGCCUCCUAAGGAGAAGACUGCGGGUUCGAGUCCCGUACUGCACG [G23C C29G G67U A69C] | ≤ 0.5
GUUCCGUUGGCGUAAUGGUAACACGUCCCCCUCCUAAGGAGAAGACUGCGGGUUCGAGCGCCGUACGGAACG [G23A U28C U59C C60G] | 0.649
GUUCCGUUGGCGUAAUGGUAACCCGUCUCCCUCCUAAGGAGAAGACUGCGGGUUCGAGCCCCGUACGGAACG [G23C U59C] | 0.583
GUUCCGUUGGCGUAAUGGUAACCAGUCUCGCUCCUAAGGUGAAGACAGCGCGUUCGAGUCCCGUAAGGUACG [G23C C24A C30G A40U U47A G51C C66A A69U] | 0.525
GUUCCGUUGGCGUAAUGGUAACACGUCUCCCUCCUAAGGAGAAGACUGCGGGUUCGAGACCCGUACGGAACG [G23A U59A] | 0.791

Variant | yeast fitness
GUUCCGUUGGCGUAAUGGUAACCCGUCUCCAUCCUUAGGAGAAGACUGCGGGUUCGAGUCCCGUACGGAACG [G23C C31A A36U] | ≤ 0.5
GUUCCGUUGGCGUAAUGGUAACCCGUCUGCCUCCUAAGGAGAUGACUGCGGGUUCGAGUCCCGUACGGAACG [G23C C29G A43U] | ≤ 0.5
GUUCCGUUGGCGUAAUGGUAACCCGUCUCCCUCCUAAGGAGAAGUCUGCGGGUUCGAGUCCCGUCCGGAACG [G23C A45U A65C] | ≤ 0.5
GUUCCGUUGGCGUAAUGGUAACCCGUCUUCCUCCUAAGGAGAAGACUGAGGGUUCGAGUCUCGUACGGAACG [G23C C29U C49A C61U] | ≤ 0.5
GUUCCGUUGGCGUAAUGGUAACACGUCUCCCUGCUAAGGAGAAGACAGCGGGUUCGAGUCCCGUACGAAACG [G23A C33G U47A G68A] | 0.539
GUUCCGUUGGCGUAAUGGUAACCCGUCCUCCUCCUAAGGAGAAGACUGCGGGUUCGAGUCCCGUACGGCACG [G23C U28C C29U A69C] | ≤ 0.5
GUUCCGUUGGCGUAAUGGUAACCCGUCUCCCUCCUAGGGAGAAGACUGCGGGUUCGAGUCCCGUACGGCACG [G23C A37G A69C] | 0.548
GUUCCGUUGGCGUAAUGGUAACCCGUCUCCCUCCUAAGGAGAAGACUGCGGGUUCGAGUCCCGUACGAAACG [G23C G68A] | 0.719
GUUCCGUUGGCGUAAUGGUAACCCGUCUCCCUCCUAAGGAGAAGACUGCGGGUUCGAGUCCCGUACGUAACG [G23C G68U] | 0.64
GUUCCGUUGGCGUAAUGGUAACACGUCUCCCUCCUAAGGAGAAGAUUGCGGGUUCGAGUCCCGUCCGGAACG [G23A C46U A65C] | 0.54
GUUCCGUUGGCGUAAUGGUAACCCGUCUCCCUCCUAAGGAGAAGACUGCAGGUUCGAGUCCCGUACGGAACG [G23C G50A] | 0.726
GUUCCGUUGGCGUAAUGGUAACACGUCUCCGUCCUAAGGAGAAGACUGCGGAUUCGAGUCCCGUACGGAACG [G23A C31G G52A] | ≤ 0.5
GUUCCGUUGGCGUAAUGGUAACACGUCUCUCUCCCAAGGAGAAGACUGCGGGUUCGAGUCCCGUACUGCACG [G23A C30U U35C G67U A69C] | ≤ 0.5
GUUCCGUUGGCGUAAUGGUAACACGUCUCCCUCUUAAGGAGAUCACUGCGGGUUCGAGUUCCGUACGGAACG [G23A C34U A43U G44C C60U] | ≤ 0.5
GUUCCGUUGGCGUAAUGGUAACACGACUCCCUCCUAAGGAGAAGACUGCCGGCUCGAGUCCCGUACGGAACG [G23A U26A G50C U53C] | ≤ 0.5
GUUCCGUUGGCGUAAUGGUAACUCGUCUCCCUCCUAAGGAGAAGACUGCGGGUUCGUGUCCCGUACGGAACG [G23U A57U] | 0.614
GUUCCGUUGGCGUAAUGGUAACCCGUCUCCCUCCUAUGGAGAAGAGUGCGGGUUCGAGUCCCGUACGGAACG [G23C A37U C46G] | ≤ 0.5
GUUCCGUUGGCGUAAUGGUAACACGUCUCCCUCCUAAGGAGAAGACUGCGAGUUCGAGUCACGUAAGGAACG [G23A G51A C61A C66A] | 0.545
